Settings in all cases: tested as the 18F-labelled form
The target in assay [1] is Sodium-dependent serotonin transporter (Rattus norvegicus) (UniProt P31652). The assay is described as follows: Specific binding of [18F]AFA in rat striatum after GBR-12935 treatment; n=3. It counts as functional, tissue-based. A digest of the protocol: (§1)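 Rats, three per group, were pretreated iv with blocker at 2 mg/kg in saline, or with saline as control, 10–15 min before tail-vein F-18 radioligand (about 20 µCi). Killed at 60 min and regional %ID/g determined. Specific binding = (region activity − cerebellum activity)/cerebellum activity; mean ± SD.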

Assay [2] has the same target. Nature of the assay: Specific binding of [18F]AFA in rat thalamus after GBR-12935 treatment; n=3. The assay is classed as functional, tissue-based. A digest of the protocol:
as §1

Assay [3] has the same target. Nature of the assay: Specific binding of [18F]-AFA in rat striatum after citalopram treatment; n=3. It counts as functional, tissue-based. The method, boiled down:
as §1

Assay [4] has the same target. The assay is described as follows: Specific binding of [18F]-AFA in rat striatum after nisoxetine treatment; n=3. The assay is classed as functional, tissue-based. The method, boiled down:
as §1

Assay [5] has the same target. The assay is described as follows: Specific binding of [18F]AFA in rat thalamus after citalopram treatment; n=3. It counts as functional, tissue-based. A digest of the protocol:
as §1

Assay [6] shares this target. Nature of the assay: Specific binding of [18F]AFA in rat thalamus after nisoxetine treatment; n=3. It counts as functional, tissue-based. A digest of the protocol: as §1
For assay [7] the target is unchanged. The assay is described as follows: Specific binding of [18F]AFA in rat hippocampus after GBR-12935 treatment; n=3. The assay is classed as functional, tissue-based. A digest of the protocol: as §1
For assay [8] the target is unchanged. The assay is described as follows: Specific binding of [18F]AFA in rat hypothalamus after GBR-12935 treatment; n=3. The assay is classed as functional, tissue-based. A digest of the protocol: as §1
Assay [9] has the same target. Nature of the assay: Specific binding of [18F]AFA in rat hippocampus after citalopram treatment; n=3. The assay is classed as functional, tissue-based. A digest of the protocol:
as §1

Assay [10] shares this target. The assay is described as follows: Specific binding of [18F]AFA in rat hippocampus after nisoxetine treatment; n=3. It counts as functional, tissue-based. A digest of the protocol:
as §1

Assay [11] has the same target. Nature of the assay: Specific binding of [18F]AFA in rat frontal cortex after GBR-12935 treatment; n=3. The assay is classed as functional, tissue-based. A digest of the protocol: as §1
The target is the same in assay [12]. The assay is described as follows: Specific binding of [18F]AFA in rat hypothalamus after citalopram treatment; n=3. The assay is classed as functional, tissue-based. The method, boiled down:
as §1

The target is the same in assay [13]. Nature of the assay: Specific binding of [18F]AFA in rat hypothalamus after nisoxetine treatment; n=3. The assay is classed as functional, tissue-based. The method, boiled down: as §1
Assay [14] has the same target. The assay is described as follows: Specific binding of [18F]AFA in rat frontal cortex after citalopram treatment; n=3. The assay is classed as functional, tissue-based. The method, boiled down:
as §1

Assay [15] has the same target. Nature of the assay: Specific binding of [18F]AFA in rat frontal cortex after nisoxetine treatment; n=3. It counts as functional, tissue-based. The method, boiled down:
as §1

Assay [16] shares this target. Nature of the assay: Specific binding in rat hypothalamus at 10 min postinjection in vivo. The assay is classed as functional, organism-based. A digest of the protocol: (§2)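 Male Sprague-Dawley rats, n=3 per time point, received about 20 µCi of F-18 radioligand in saline iv by tail vein and were killed at 10–120 min. %ID/g was measured with decay and tail-residual correction. Hypothalamic specific binding = (%ID/g hypothalamus − %ID/g cerebellum)/%ID/g cerebellum; mean ± SD.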

The target is the same in assay [17]. Nature of the assay: Specific binding in rat hypothalamus at 30 min postinjection in vivo. The assay is classed as functional, organism-based. The method, boiled down: as §2
Assay [18] shares this target. Nature of the assay: Specific binding in rat hypothalamus at 60 min postinjection in vivo. It counts as functional, organism-based. The method, boiled down:
as §2

For assay [19] the target is unchanged. The assay is described as follows: Specific binding in rat hypothalamus at 90 min postinjection in vivo. The assay is classed as functional, organism-based. The method, boiled down: as §2
Assay [20] shares this target. The assay is described as follows: Specific binding in rat hypothalamus at 120 min postinjection in vivo. It counts as functional, organism-based. The method, boiled down: as §2
The species named for assay [21] is Rattus norvegicus. Nature of the assay: Regional uptake of [18F]AFA in blood of rat pretreated with compound 7e; n=3. The assay is classed as functional, organism-based.
The species entered for assay [22] is Rattus norvegicus. Nature of the assay: Regional uptake of [18F]-AFA in striatum of rat pretreated with compound 7e; n=3. The assay is classed as functional, organism-based.
For assay [23], the species on record is Rattus norvegicus. The assay is described as follows: Regional uptake of [18F]AFA in cerebellum of rat pretreated with compound 7e; n=3. The assay is classed as functional, organism-based.
For assay [24], the species on record is Rattus norvegicus. The assay is described as follows: Regional uptake of [18F]-AFA in blood of rat pretreated with compound GBR-12935; n=3. It counts as functional, organism-based. A digest of the protocol:
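Male Sprague-Dawley rats, three per group, received blocker (2 mg/kg iv in saline) or saline only (controls) 10–15 min before about 20 µCi of tail-vein F-18 radioligand. Killed 60 min after tracer. Blood and brain regions weighed and gamma-counted. %ID/g was decay- and tail-corrected; mean ± SD.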

Chain of Sodium-dependent serotonin transporter (Rattus norvegicus) (P31652 whole entry): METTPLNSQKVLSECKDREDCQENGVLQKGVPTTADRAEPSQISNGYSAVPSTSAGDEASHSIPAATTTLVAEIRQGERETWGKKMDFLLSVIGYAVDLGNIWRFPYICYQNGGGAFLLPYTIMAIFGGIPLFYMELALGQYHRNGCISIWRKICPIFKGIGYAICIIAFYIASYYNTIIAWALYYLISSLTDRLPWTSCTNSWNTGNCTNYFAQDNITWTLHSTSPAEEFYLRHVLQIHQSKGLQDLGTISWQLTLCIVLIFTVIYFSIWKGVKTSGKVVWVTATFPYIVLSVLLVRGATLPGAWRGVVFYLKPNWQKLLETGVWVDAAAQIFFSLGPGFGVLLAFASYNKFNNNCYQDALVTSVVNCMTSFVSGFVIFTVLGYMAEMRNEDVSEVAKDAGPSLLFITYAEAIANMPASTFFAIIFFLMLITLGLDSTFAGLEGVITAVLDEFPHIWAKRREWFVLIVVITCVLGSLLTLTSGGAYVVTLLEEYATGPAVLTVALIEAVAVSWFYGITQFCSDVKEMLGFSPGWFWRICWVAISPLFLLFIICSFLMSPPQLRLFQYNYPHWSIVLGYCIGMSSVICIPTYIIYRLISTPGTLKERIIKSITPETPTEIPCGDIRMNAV

For `CN(C)Cc1ccccc1Sc1ccc(CCF)cc1N`, the Specific binding in [1] came out at 2.62 %ID/g; in [2], 3.38 %ID/g; in assay [3], 0.5 %ID/g; in [4] it was 2.1 %ID/g; in assay [5], 0.89 %ID/g; in assay [6], 3.56 %ID/g. Further, the Specific binding in [7] is 2.18 %ID/g; in assay [8], 3.85 %ID/g; in assay [9], 0.54 %ID/g; in assay [10] it was 1.63 %ID/g; in assay [11], 1.98 %ID/g; in assay [12], 1 %ID/g. For the same compound, the Specific binding in assay [13] turned out to be 4 %ID/g; in assay [14] it was 0.31 %ID/g; in [15], 1.82 %ID/g; in assay [16], 0.96 %ID/g; in assay [17], 2.22 %ID/g; in assay [18], 3.35 %ID/g. In addition, the Specific binding (dimensionless ratio) in assay [19] turned out to be 4.36; in assay [20] it was 4.5. The Uptake in the assay filed under Rattus norvegicus [21] was found to be 0.06 %ID/g; in the assay filed under Rattus norvegicus [22], 0.11 %ID/g; in the assay filed under Rattus norvegicus [23], 0.07 %ID/g; in the assay listed under Rattus norvegicus [24], 0.06 %ID/g.

The values above are taken from ChEMBL document CHEMBL1145212, “Fluorinated diaryl sulfides as serotonin transporter ligands: synthesis, structure-activity relationship study, and in vivo evaluation of fluorine-18-labeled compounds as PET imaging agents” (J Med Chem, 2005).
